Active and inactive are the calls of the source. The rule behind the calls is not given here.
Experiments:
FM3A = assay: Cytotoxicity against mouse FM3A cells assessed as inhibition of increase in cell density after 48 hrs; format: cell-based
Summary of the method: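 Mouse mammary tumor FM3A (subclone F28-7) cells kept in suspension in ES medium with 2% heat-inactivated FBS, seeded at 5 × 10⁴ cells/mL, compounds added in DMSO. 48 h, 37 °C, 5% CO2; cells counted microscopically. Duplicate wells, mean of three experiments; IC50 is the concentration giving 50% inhibition of cell-density increase versus control.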

Plasmodium falciparum [1] = assay: Antimalarial activity as reduced parasitaemia after 72 hrs against chloroquine-sensitive Plasmodium falciparum FCR3 in human erythrocytes by Diff-Quick stain; format: functional, organism-based; conditions: FCR3, 72 h
Summary of the method: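 FCR-3 grown in type A human RBCs (5% hematocrit stock culture) in RPMI 1640 with HEPES, NaHCO3, gentamicin and 10% heat-inactivated type A human serum. Assay: 0.3% parasitemia, 3% final hematocrit, DMSO compound dilutions; 72 h, 37 °C, 5% CO2/5% O2/90% N2. Parasitemia read from Diff-Quik thin films. Duplicate wells, mean of three experiments; IC50 taken from the growth-inhibition curve.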

Plasmodium falciparum [2] = assay: Antimalarial activity as synchronized middle trophozoites of chloroquine-sensitive Plasmodium falciparum FCR3 in human erythrocytes at 5 uL by Diff-Quick stain; format: functional, organism-based
Summary of the method: (§1)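 Cultures synchronized twice with 5% D-sorbitol 40 h apart (>80% rings); stage checked microscopically before dosing. Compound added at ring, middle trophozoite, late trophozoite or schizont stage; 5% erythrocytes, about 1.0% parasitemia, compound in 0.1% DMSO at 100 times the IC50. 48 h, 37 °C; medium and compound renewed at 24 h. Infection ratio counted per at least 2000 erythrocytes in Diff-Quik films every 6 h; duplicate, versus compound-free control.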

Plasmodium falciparum [3] = assay: Antimalarial activity as synchronized schizonts of chloroquine-sensitive Plasmodium falciparum FCR3 in human erythrocytes at 5 uL by Diff-Quick stain; format: functional, organism-based; summary of the method: as §1
Plasmodium falciparum [4] = assay: Antimalarial activity as synchronized late trophozoites of chloroquine-sensitive Plasmodium falciparum FCR3 in human erythrocytes at 5 uL by Diff-Quick stain; format: functional, organism-based; summary of the method: as §1
Plasmodium falciparum [5] = assay: Antimalarial activity as synchronized ring-stage of chloroquine-sensitive Plasmodium falciparum FCR3 infected human erythrocytes at 5 uL by Diff-Quick stain; format: functional, organism-based; summary of the method: as §1

| EC50 (Plasmodium falciparum [1]) | Compound | EC50 (FM3A) | Activity (Plasmodium falciparum [2]) | Activity (Plasmodium falciparum [3]) | Activity (Plasmodium falciparum [4]) | Activity (Plasmodium falciparum [5]) |
| --- | --- | --- | --- | --- | --- | --- |
| 15 nM | O=C(Nc1ccc(Br)cc1)c1cc[n+](CCCCCCCCCC[n+]2ccc(C(=O)Nc3ccc(Br)cc3)cc2)cc1 | 1390 nM | – | – | – | – |
| 33 nM | O=C(Nc1ccc(C(F)(F)F)cc1)c1cc[n+](CCCCCCCCCC[n+]2ccc(C(=O)Nc3ccc(C(F)(F)F)cc3)cc2)cc1 | 5180 nM | – | – | – | – |
| 39 nM | Cc1ccc(NC(=O)c2cc[n+](CCCCCCCCCC[n+]3ccc(C(=O)Nc4ccc(C)cc4)cc3)cc2)cc1 | 25600 nM | – | – | – | – |
| 74 nM | O=C(Nc1ccc([N+](=O)[O-])cc1)c1cc[n+](CCCCCCCCCC[n+]2ccc(C(=O)Nc3ccc([N+](=O)[O-])cc3)cc2)cc1 | 5990 nM | – | – | – | – |
| 35 nM | N#Cc1ccc(NC(=O)c2cc[n+](CCCCCCCCCC[n+]3ccc(C(=O)Nc4ccc(C#N)cc4)cc3)cc2)cc1 | 42400 nM | – | – | – | – |
| 8 nM | O=C(Nc1ccc(Cl)cc1)c1cc[n+](CCCCCCCCCC[n+]2ccc(C(=O)Nc3ccc(Cl)cc3)cc2)cc1 | 1890 nM | – | – | – | – |
| 21 nM | O=C(Nc1ccc(F)cc1)c1cc[n+](CCCCCCCCCC[n+]2ccc(C(=O)Nc3ccc(F)cc3)cc2)cc1 | 27800 nM | – | – | – | – |
| 12 nM | O=C(Nc1ccc(I)cc1)c1cc[n+](CCCCCCCCCC[n+]2ccc(C(=O)Nc3ccc(I)cc3)cc2)cc1 | 1420 nM | – | – | – | – |
| 29 nM | O=C(Nc1ccccc1)c1cc[n+](CCCCCCCCCC[n+]2ccc(C(=O)Nc3ccccc3)cc2)cc1 | 42800 nM | inactive | Active | inactive | inactive |
| 100 nM | CCCCNC(=O)c1cc[n+](CCCCCCCCCCCC[n+]2ccc(C(=O)NCCCC)cc2)cc1 | 52900 nM | – | – | – | – |
| 5 nM | CCCCCCNC(=O)c1cc[n+](CCCCCCCCCC[n+]2ccc(C(=O)NCCCCCC)cc2)cc1 | 10500 nM | inactive | Active | inactive | inactive |
